In ChEMBL document CHEMBL3867452, “Acylphloroglucinolated Catechin and Phenylethyl Isocoumarin Derivatives from Agrimonia pilosa” (J Nat Prod, 2016):

What was measured:
Mus musculus = organism: Mus musculus; test: Cytotoxicity against mouse BV2 cells assessed as reduction in cell viability after 24 hrs by MTT assay; format: toxicity, cell-based; conditions: bv-2, 24 h
In short: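 BV2 microglia kept in DMEM with 10% FBS, penicillin 100 IU/mL and streptomycin, at 37.8 °C under 5% CO2. Cells were incubated 24 h in 96-well plates. Medium was then replaced with MTT 0.2 mg/mL for 3 h at 37.8 °C, and formazan was dissolved in DMSO. Absorbance read at 540 nm; viability given as percent of control.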

BV-2 = test: Inhibition of LPS-induced NO production in mouse BV2 cells preincubated for 1 hr followed by LPS addition measured after 24 hrs by Griess assay; format: functional, cell-based
In short: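 BV2 cells seeded at 4 × 10^4 cells/well. Compounds were dissolved in DMSO, final DMSO under 0.1%. Pretreatment lasted 1 h, then LPS 500 ng/mL was added and cells incubated 24 h. Nitrite in the medium was measured by Griess assay. IC50 given as mean ± SD of three experiments; ω-nitro-L-arginine methyl ester served as positive control.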

Structure (SMILES) | Activity (Mus musculus) | IC50 (BV-2)
COc1c(C)c(O)c(Cc2c(O)cc(O)c3c2O[C@H](c2ccc(O)c(O)c2)[C@@H](O)C3)c(O)c1C(=O)C(C)C | Non-Toxic | 54.6 µM
CCCC(=O)c1c(O)c(Cc2c(O)cc(O)c3c2O[C@H](c2ccc(O)c(O)c2)[C@@H](O)[C@@H]3c2c(O)cc(O)c3c2O[C@H](c2ccc(O)c(O)c2)[C@H](O)C3)c(O)c(C)c1OC | Non-Toxic | 43.6 to 52.4 µM
CCCC(=O)c1c(O)c(Cc2c(O)cc(O)c3c2O[C@H](c2ccc(O)c(O)c2)[C@@H](O)C3)c(O)c(C)c1OC | Non-Toxic | 38.1 to 43.6 µM
COc1c(C)c(O)c(Cc2c(O)cc(O)c3c2O[C@H](c2ccc(O)c(O)c2)[C@@H](O)[C@@H]3c2c(O)cc(O)c3c2O[C@H](c2ccc(O)c(O)c2)[C@H](O)C3)c(O)c1C(=O)C(C)C | Non-Toxic | 38.1 µM
CCC(C)C(=O)c1c(O)c(Cc2c(O)cc(O)c3c2O[C@H](c2ccc(O)c(O)c2)[C@@H](O)C3)c(O)c(C)c1OC (stereo partly specified) | Non-Toxic | 60.4 µM
COC(=O)[C@@H](N)CCCNC(=N)N[N+](=O)[O-] [L-NAME] | – | 24.7 µM
